Legend:
[1] = test system: Canis familiaris; assay: Inhibitory activity when administered intravenously in histamine-stimulated gastric fistula dog at 3 mg/kg, id; assay type: functional; details: Canis lupus familiaris, Stomach, in the assay text read “in” for “when administered intravenously in”
Summary of the method: (§1)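 Conscious gastric-fistula dogs fasted 18 h, given 3 mg/kg after a 30-min basal period. Histamine infused at 15 μg/kg per h, with gastric juice collected every 30 min for 4 h. Total acidity found by titration with 0.1 N NaOH to pH 7.0.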

[2] = biological target: Potassium-transporting ATPase (Canis familiaris); assay: In vitro inhibitory activity against H+/K+ ATPase prepared from canine fundic mucosa
[3] = test system: Canis familiaris; assay: Inhibitory activity when administered […] in histamine-stimulated gastric fistula dog at 3 mg/kg, id; Lethal at 10 mg/kg, id; assay type: functional, organism-based; details: Canis lupus familiaris, Stomach; summary of the method: as §1

Row | SMILES | inhibition in vivo at 3 mg/kg [1] [%] | IC50 [2] [µM] | inhibition [3]
1 | COc1c(C)cc(N)c(C[S+]([O-])c2nc3ccccc3[nH]2)c1C (stereo not given) | 53 | 0.2 | 
2 | Nc1cc(Cl)ccc1C[S+]([O-])c1nc2ccccc2[nH]1 (stereo not given) | 13 | 24 | 
3 | CCc1cccc(C[S+]([O-])c2nc3ccccc3[nH]2)c1N (stereo not given) | 21 | 3.9 | 
4 | Cc1cccc2[nH]c([S+]([O-])Cc3ccccc3N)nc12 (stereo not given) | 60 | 7.4 | 
5 | Cc1ccc(C)c(C[S+]([O-])c2nc3ccccc3[nH]2)c1N (stereo not given) |  | 0.8 | 
6 | COc1cccc(C[S+]([O-])c2nc3cc(C(F)(F)F)ccc3[nH]2)c1N (stereo not given) |  | 8.5 | 
7 | CCc1ccc(N)c(C[S+]([O-])c2nc3ccccc3[nH]2)c1 (stereo not given) | 62 | 2 | 
8 | COc1ccc2[nH]c([S+]([O-])Cc3ccccc3N)nc2c1 (stereo not given) | 78 | 11 | 
9 | COc1ccc2[nH]c([S+]([O-])Cc3cc(C)ccc3N)nc2c1 (stereo not given) | 80 | 4.2 | 
10 | CCOC(=O)c1ccc(N)c(C[S+]([O-])c2nc3ccc(OC)cc3[nH]2)c1 (stereo not given) |  | > 100 | 
11 | CNc1ccccc1C[S+]([O-])c1nc2ccccc2[nH]1 (stereo not given) | 21 | 0.6 | 
12 | Cc1cc(Cl)cc(C[S+]([O-])c2nc3ccccc3[nH]2)c1N (stereo not given) |  | 60 | 
13 | CC(=O)Nc1ccccc1C[S+]([O-])c1nc2ccccc2[nH]1 (stereo not given) | 37 | > 100 | 
14 | Cc1c(Cl)ccc(C[S+]([O-])c2nc3ccccc3[nH]2)c1N (stereo not given) |  | 6.4 | 
15 | Cc1cc2nc([S+]([O-])Cc3ccccc3N)[nH]c2cc1C (stereo not given) | 44 | 13.5 | 
16 | Nc1ccc(C(F)(F)F)cc1C[S+]([O-])c1nc2ccccc2[nH]1 (stereo not given) | 16 | > 100 | 
17 | Nc1ccc(Cl)cc1C[S+]([O-])c1nc2ccccc2[nH]1 (stereo not given) | 24 | > 100 | 
18 | [O-][S+](Cc1ccccn1)c1nc2ccccc2[nH]1 (stereo not given) [TIMOPRAZOLE] | 68 |  | 
19 | COc1cccc(C[S+]([O-])c2nc3ccccc3[nH]2)c1N (stereo not given) | 68 | 9.3 | 
20 | Cc1cccc(N)c1C[S+]([O-])c1nc2ccccc2[nH]1 (stereo not given) | 44 | 0.7 | 
21 | Nc1ccccc1C[S+]([O-])c1nc2cc(Cl)ccc2[nH]1 (stereo not given) |  | 12 | 
22 | COc1ccc(N)c(C[S+]([O-])c2nc3ccccc3[nH]2)c1 (stereo not given) |  | 1.6 | 

Row | SMILES | inhibition in vivo at 3 mg/kg [1] [%] | IC50 [2] [µM] | inhibition [3]
23 | Nc1ccccc1C[S+]([O-])c1nc2ccccc2[nH]1 (stereo not given) | 53 | 4.3 | 
24 | CCOc1ccc2[nH]c([S+]([O-])Cc3ccccc3N)nc2c1 (stereo not given) |  | 24 | 
25 | Cc1ccc(C[S+]([O-])c2nc3ccccc3[nH]2)c(N)c1C (stereo not given) | 79 | 0.6 | 
26 | Nc1ccccc1C[S+]([O-])c1nc2cc(C(F)(F)F)ccc2[nH]1 (stereo not given) | 37 | 4.4 | 
27 | CCOc1ccc2[nH]c([S+]([O-])Cc3cc(C)ccc3N)nc2c1 (stereo not given) |  | 5.3 | 
28 | COC(=O)c1cccc(C[S+]([O-])c2nc3ccccc3[nH]2)c1N (stereo not given) | 28 | > 100 | 
29 | COc1ccc2[nH]c([S+]([O-])Cc3c(N)cc(C)c(OC)c3C)nc2c1 (stereo not given) | 31 | 2.1 | 
30 | Cc1cc(N)c(C[S+]([O-])c2nc3ccccc3[nH]2)c(C)c1C (stereo not given) |  | 10 | 
31 | CCCCc1ccc(N)c(C[S+]([O-])c2nc3ccccc3[nH]2)c1 (stereo not given) | 19 | 2.6 | 
32 | CCOC(=O)c1ccc(N)c(C[S+]([O-])c2nc3ccccc3[nH]2)c1 (stereo not given) | 7 | > 100 | 
33 | Cc1ccc2nc([S+]([O-])Cc3ccc(C)c(C)c3N)[nH]c2c1 (stereo not given) |  | 0.7 | 
34 | Nc1ccc(F)cc1C[S+]([O-])c1nc2ccccc2[nH]1 (stereo not given) |  | 25 | 
35 | CN(C)c1ccccc1C[S+]([O-])c1nc2ccccc2[nH]1 (stereo not given) | 14 | 0.7 | 
36 | Cc1ccc(C)c(C[S+]([O-])c2nc3cc(C(F)(F)F)ccc3[nH]2)c1N (stereo not given) |  | 1.5 | 
37 | COc1cc(Cl)c(C)c(C[S+]([O-])c2nc3ccccc3[nH]2)c1N (stereo not given) |  | 2.7 | 
38 | Cc1ccc(N)c(C[S+]([O-])c2nc3ccccc3[nH]2)c1 (stereo not given) | 67 | 2.1 | 
39 | COc1ccc2[nH]c([S+]([O-])Cc3ncc(C)c(OC)c3C)nc2c1 (stereo not given) [OMEPRAZOLE] | 97 |  | 
40 | COc1ccc2[nH]c([S+]([O-])Cc3cccc(C)c3N)nc2c1 (stereo not given) | 72 | 5.4 | 
41 | Cc1ccc2[nH]c([S+]([O-])Cc3ccccc3N)nc2c1 (stereo not given) |  | 7.9 | 
42 | Cc1cccc(C[S+]([O-])c2nc3ccccc3[nH]2)c1N (stereo not given) | 44 | 3.2 | 
43 | COc1cc2nc([S+]([O-])Cc3ccccc3N)[nH]c2cc1OC (stereo not given) |  | 120 | 
44 | Cc1cc(C)c(N)c(C[S+]([O-])c2nc3ccccc3[nH]2)c1 (stereo not given) |  | 0.8 | Lethal at 10mg/kg,id

Reference: ChEMBL document CHEMBL1124135, “Substituted 2-[(2-benzimidazolylsulfinyl)methyl]anilines as potential inhibitors of H+/K+ ATPase” (J Med Chem, 1988)
